Three compounds from ChEMBL document CHEMBL1153955, “Indolylarylsulfones bearing natural and unnatural amino acids. Discovery of potent inhibitors of HIV-1 non-nucleoside wild type and resistant mutant strains reverse transcriptase and coxsackie B4 virus” (J Med Chem, 2009) can be followed below.

Series [1] is described as follows: Cytotoxicity against MDCK cells by MTS assay. It counts as cell-based, Canis lupus familiaris. The following applies: dog.
Series [2] deals with Sindbis virus. In words: Antiviral activity against Sindbis virus in african green monkey Vero cells assessed as protection against virus-induced cytopathicity. The series is classed as functional, organism-based. The essentials:
(§1)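 Confluent cell monolayers inoculated with 100 CCID₅₀ virus. After 1-2 h adsorption, residual virus removed and cultures incubated with varying compound concentrations. Cytopathicity scored once it reached completion in untreated infected controls. EC₅₀ = dose reducing virus-induced cytopathogenicity by 50%.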
In general terms: Damage to the host cells serves as the signal in cytopathic effect assays.

Series [3] in a line: Cytotoxicity against human HeLa cells assessed as drug level causing microscopically detectable alteration of normal cell morphology after 3 days. It counts as cell-based. The essentials:
(§2)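 Serial compound dilutions added to confluent HeLa or Vero monolayers. MCC = minimum concentration causing microscopically detectable alteration of cell morphology after 3 days of incubation.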

The nature of series [4]: Cytotoxicity against MDCK cells assessed as drug level causing microscopically detectable alteration of normal cell morphology. It counts as cell-based, Canis lupus familiaris. Conditions: dog.
Series [5] deals with Influenza B virus. Put plainly: Antiviral activity against influenza B virus in MDCK cells assessed as reduction of virus-induced cytopathicity by visual cytopathic effect scoring method. It counts as functional, organism-based.
For series [6], the system named is Influenza A virus. In words: Antiviral activity against influenza H1N1 virus in MDCK cells assessed as reduction of virus-induced cytopathicity by MTS method. It counts as functional, organism-based. Conditions: Influenza A virus, H1N1, MDCK.
Series [7] concerns Vesicular stomatitis virus. Put plainly: Antiviral activity against VSV in human HEL cells assessed as protection against virus-induced cytopathicity. It counts as functional, organism-based.
The test system of series [8] is Punta Toro virus. In words: Antiviral activity against Punta Toro virus in african green monkey Vero cells assessed as protection against virus-induced cytopathicity. The series is classed as functional, organism-based. The essentials: as §1
The test system of series [9] is Feline coronavirus. In words: Antiviral activity against Feline coronavirus in feline […] cells assessed as inhibition of virus-induced cytopathicity. The series is classed as functional, organism-based. The following applies: Alphacoronavirus 1.
For series [10], the system named is Human immunodeficiency virus 1. In words: Antiviral activity against HIV1 3B in human CEM cells assessed as protection against virus-induced cytopathicity after 4 days. It counts as functional, organism-based. The following applies: Human immunodeficiency virus 1, 3B, CCRF-CEM, 96 h. The essentials:
(§3)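 CEM cells (~3 × 10⁵ cells/mL) infected with ~100 CCID₅₀ per mL of HIV-1 (IIIB) or HIV-2 (ROD), then seeded into wells containing compound dilutions. After 4 days at 37 °C, syncytium (giant cell) formation was examined microscopically. EC₅₀ = concentration protecting CEM cells from HIV cytopathicity by 50%.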

The target in series [11] is Human immunodeficiency virus type 1 reverse transcriptase (Human immunodeficiency virus 1, UniProt Q72547). In words: Inhibition of HIV1 reverse transcriptase p66/p51. The following applies: read-out: IC50.
In series [12] the test system is Vaccinia virus. In words: Antiviral activity against Vaccinia virus Lederle in human HEL cells assessed as protection against virus-induced cytopathicity. It counts as functional, organism-based. The following applies: Orthopoxvirus vaccinia.
Series [13] can be described thus: Cytotoxicity against feline CRFK cells by MTS assay. The series is classed as cell-based, Felis catus. Conditions: cat.
Series [14] deals with Coxsackievirus B4. In words: Antiviral activity against Coxsackievirus B4 in african green monkey Vero cells assessed as protection against virus-induced cytopathicity. The following applies: Enterovirus B. The series is classed as functional, organism-based. The essentials:
as §1

Series [15] concerns Human alphaherpesvirus 2. In words: Antiviral activity against HSV2 G in human HEL cells assessed as protection against virus-induced cytopathicity. The series is classed as functional, organism-based. Conditions: Human alphaherpesvirus 2, strain G. The essentials: as §1
Series [16] relates to L1210. Put plainly: Antiproliferative activity against mouse L1210 cells after 2 days. The series is classed as cell-based. The following applies: L1210, 48 h. A digest of the protocol: (§4)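 Cells seeded at 5 × 10⁴ to 7.5 × 10⁴ cells/200 µL with or without serial compound dilutions; incubated at 37 °C for 2 days (L1210) or 3 days (Molt4/C8, CEM). Cell numbers counted with a Coulter counter. CC₅₀ = concentration reducing proliferation by 50% versus untreated controls, read from plots of cell number (% of control) against concentration. Means of at least two independent experiments.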

The subject of series [17] is Human immunodeficiency virus 2. Put plainly: Antiviral activity against HIV2 ROD in human CEM cells assessed as protection against virus-induced cytopathicity after 4 days. The series is classed as functional, organism-based. Conditions: Human immunodeficiency virus 2, ROD, CCRF-CEM, 96 h. A digest of the protocol:
as §3

Series [18] deals with Human immunodeficiency virus type 1 reverse transcriptase (Human immunodeficiency virus 1, UniProt Q72547, Y181I). In words: Inhibition of HIV1 reverse transcriptase p66/p51 Y181I mutant. The following applies: read-out: IC50. A digest of the protocol:
(§5)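 Substrate was 0.5 µg poly(rA)/oligo(dT) 10:1 (0.3 µM 3′-OH ends) with 10 µM [³H]dTTP, at 37 °C. Acid-precipitable radioactivity was counted on GF/C filters after TCA washes.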

For series [19], the system named is Respiratory syncytial virus. In words: Antiviral activity against RSV Long in human HeLa cells assessed as protection against virus-induced cytopathicity. The series is classed as functional, organism-based. A digest of the protocol: as §1
Series [20] has as its target Human immunodeficiency virus type 1 reverse transcriptase (Human immunodeficiency virus 1, UniProt Q72547, L100I). In words: Inhibition of HIV1 reverse transcriptase p66/p51 L100I mutant. The following applies: read-out: IC50. The essentials:
as §5

Series [21] concerns Influenza A virus H3N2. In words: Antiviral activity against influenza H3N2 virus in MDCK cells assessed as reduction of virus-induced cytopathicity by MTS method. The series is classed as functional, organism-based.
Series [22] has as its system Human alphaherpesvirus 1. In words: Antiviral activity against thymidine kinase deficient and acyclovir resistant HSV1 KOS in human HEL cells assessed as protection against virus-induced cytopathicity. The following applies: Human alphaherpesvirus 1, KOS. It counts as functional, organism-based.
A short description of series [23]: Cytotoxicity against african green monkey Vero cells assessed as drug level causing microscopically detectable alteration of normal cell morphology after 3 days. The following applies: chlorocebus sabaeus. It counts as cell-based. A digest of the protocol:
as §2

Series [24] can be described thus: Antiproliferative activity against human Molt4/C8 cells after 3 days. Conditions: MOLT-4, 72 h. It counts as cell-based. A digest of the protocol:
as §4

Series [25] can be described thus: Cytotoxicity against human HEL cells assessed as drug level causing microscopically detectable alteration of normal cell morphology after 3 days. The series is classed as cell-based.
Series [26] has as its system Coxsackievirus B4. In words: Antiviral activity against Coxsackievirus B4 in human HeLa cells assessed as protection against virus-induced cytopathicity. The series is classed as functional, organism-based. The following applies: Enterovirus B. The essentials: as §1
In series [27] the test system is Vesicular stomatitis virus. In words: Antiviral activity against VSV in human HeLa cells assessed as protection against virus-induced cytopathicity. It counts as functional, organism-based.
Series [28] addresses Human immunodeficiency virus type 1 reverse transcriptase (Human immunodeficiency virus 1, UniProt Q72547, K103N). In words: Inhibition of HIV1 reverse transcriptase p66/p51 K103N mutant. Conditions: read-out: IC50. A digest of the protocol:
as §5

Series [29] has as its system Human alphaherpesvirus 1. In words: Antiviral activity against HSV1 KOS in human HEL cells assessed as protection against virus-induced cytopathicity. The following applies: Human alphaherpesvirus 1, KOS. It counts as functional, organism-based.
Series [30] concerns Mammalian orthoreovirus 1. Put plainly: Antiviral activity against Reovirus 1 in african green monkey Vero cells assessed as protection against virus-induced cytopathicity. Conditions: Mammalian orthoreovirus 1, Vero. The series is classed as functional, organism-based. The essentials: as §1
Series [31] has as its system Human respirovirus 3. Put plainly: Antiviral activity against Parainfluenza virus type 3 in african green monkey Vero cells assessed as protection against virus-induced cytopathicity. Conditions: Human respirovirus 3, Vero. It counts as functional, organism-based. A digest of the protocol: as §1
Series [32] deals with CCRF-CEM. In words: Antiproliferative activity against human CEM cells after 3 days. The series is classed as cell-based. Conditions: 72 h. A digest of the protocol:
as §4

In series [33] the test system is Felid alphaherpesvirus 1. Put plainly: Antiviral activity against Feline herpesvirus in feline […] cells assessed as inhibition of virus-induced cytopathicity. The series is classed as functional, organism-based.
Series [34] deals with Influenza A virus. In words: Antiviral activity against influenza H1N1 virus in MDCK cells assessed as reduction of virus-induced cytopathicity by visual cytopathic effect scoring method. The series is classed as functional, organism-based.
The subject of series [35] is Influenza A virus H3N2. Put plainly: Antiviral activity against influenza H3N2 virus in MDCK cells assessed as reduction of virus-induced cytopathicity by visual cytopathic effect scoring method. It counts as functional, organism-based.
The test system of series [36] is Influenza B virus. In words: Antiviral activity against influenza B virus in MDCK cells assessed as reduction of virus-induced cytopathicity by MTS method. It counts as functional, organism-based.
For series [37], the system named is Human immunodeficiency virus 1. In words: Antiviral activity against HIV1 with reverse transcriptase K103N mutation in human CEM cells assessed as protection against virus-induced cytopathicity. Conditions: Human immunodeficiency virus 1, CCRF-CEM. The series is classed as functional, organism-based. A digest of the protocol:
(§6)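 CEM cells (~3 × 10⁵ cells/mL) were infected with ~100 CCID₅₀ virus per mL and seeded with serial compound dilutions. After 4 days at 37 °C, syncytium (giant cell) formation was scored microscopically. EC₅₀ is the concentration giving 50% protection against virus cytopathicity.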

Series [38] deals with Human immunodeficiency virus 1. In words: Antiviral activity against HIV1 with reverse transcriptase Y181C mutation in human CEM cells assessed as protection against virus-induced cytopathicity. The series is classed as functional, organism-based. Conditions: Human immunodeficiency virus 1, CCRF-CEM. The essentials:
as §6

Series [39] relates to Human immunodeficiency virus 1. Put plainly: Antiviral activity against HIV1 with reverse transcriptase Y181I mutation in human CEM cells assessed as protection against virus-induced cytopathicity. It counts as functional, organism-based. The following applies: Human immunodeficiency virus 1, CCRF-CEM. The essentials:
as §6

Series [40] has as its system Human immunodeficiency virus 1. Put plainly: Antiviral activity against HIV1 with reverse transcriptase Y188L mutation in human CEM cells assessed as protection against virus-induced cytopathicity. It counts as functional, organism-based. Conditions: Human immunodeficiency virus 1, CCRF-CEM. A digest of the protocol:
as §6

For series [41], the system named is Human immunodeficiency virus 1. In words: Antiviral activity against HIV1 with reverse transcriptase L100I mutation in human CEM cells assessed as protection against virus-induced cytopathicity. The series is classed as functional, organism-based. Conditions: Human immunodeficiency virus 1, CCRF-CEM. The essentials:
as §6

The term CC50 denotes the concentration that lowers cell viability or growth by half. For orientation: EC50 means the concentration that produces a half-maximal response. For orientation: IC50 means the point on the concentration scale where inhibition reaches its midpoint. As for `Cc1cc(C)cc(S(=O)(=O)c2c(C(N)=O)[nH]c3ccc(Cl)cc23)c1`, the CC50 in series [1] and in series [13] was greater than 100 µM throughout. In addition, the EC50 in [2], in series [5], in series [6], in [7], in series [8] and in series [9] was greater than 100 µM each time. Also, the 50% effective concentration (EC50) in series [10] was 0.0011 µM; in [12] it was greater than 100 µM; in [14] it was greater than 100 µM; in series [15], greater than 100 µM; in series [17] it was greater than 2 µM; in [19] it was greater than 100 µM. Besides, the half-maximal effective concentration (EC50) in [21], in [22], in series [26], in series [27], in series [29] and in [30] was greater than 100 µM throughout. Moreover, the EC50 in series [31], in series [33], in series [34], in series [35] and in series [36] was greater than 100 µM each time. Further, the MCC at 72 h in [3], in series [23] and in series [25] was greater than 100 µM each time. Further, the MCC in series [4] is greater than 100 µM. Besides, the IC50 in series [11] is 0.0003 µM; in series [16] it was no less than 500 µM; in [18] it was 0.14 µM; in [20], 0.06 µM; in [24] it was 20 µM; in series [28], 0.003 µM. Also, 301 µM corresponded to half-maximal inhibition in [32] (IC50).

With `O=C1Nc2ccc(Cl)cc2[C@@](C#CC2CC2)(C(F)(F)F)O1` [EFAVIRENZ], the half-maximal inhibitory concentration (IC50) in series [37] turned out to be 0.13 µM; in series [38], 0.16 µM; in [39], 0.012 µM; in [40], 0.76 µM; in [41], 0.022 µM.

For `Cc1ccnc2c1NC(=O)c1cccnc1N2C1CC1` [NEVIRAPINE], the half-inhibitory concentration (IC50) in series [37] was 2.9 µM; in [38] it was 11 µM; in series [39], greater than 10 µM; in [40], greater than 10 µM; in series [41], 0.06 µM.
